19 compounds from ChEMBL document CHEMBL1131071, “Design and synthesis of brefeldin A sulfide derivatives as prodrug candidates with enhanced aqueous solubilities” (1998) can be followed below.

Holding throughout (type): functional
Holding throughout (conditions): Homo sapiens

The subject of one assay is SF-539. Kind of assay: Cytotoxicity against CNS SF-539 cancer cell cultures. In short, it runs like this:
(§1)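 Human cancer cell lines from a panel of about 55, incubated with compound for 72 h (3-day incubation). Values are single determinations or, where given with population standard deviation, two determinations.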

A further assay concerns DU-145. Kind of assay: Cytotoxicity against prostate DU-145 cancer cell cultures. In short, it runs like this: as §1
For a further assay, the system named is HOP-62. Kind of assay: Cytotoxicity against lung HOP-62 cancer cell cultures. In short, it runs like this: as §1
A further assay has as its system HCT-116. Kind of assay: Cytotoxicity against colon HCT116 cancer cell cultures. In short, it runs like this: as §1
The next assay concerns OVCAR-3. Kind of assay: Cytotoxicity against ovarian OVCAR-3 cancer cell cultures. In short, it runs like this: as §1
The subject of a further assay is SN12C. Kind of assay: Cytotoxicity against renal SN12C cancer cell cultures. In short, it runs like this:
as §1

The subject of the next assay is UACC-62. Kind of assay: Cytotoxicity against melanoma UACC-62 cancer cell cultures. In short, it runs like this:
as §1

The test system of the next assay is MDA-MB-435. Put plainly: Cytotoxicity against breast MDA-MB-435 cancer cell cultures. In short, it runs like this:
as §1

The GI50 is the concentration that inhibits growth by half. Low readings indicate more potent growth inhibition, high ones less potent growth inhibition. `C[C@H]1CCC/C=C/[C@@H]2C[C@H](O)C[C@H]2[C@H](O)[C@H](SCC(O)CO)CC(=O)O1` (stereo not given in full): the GI50 was found to be 32 µM in the assay with SF-539; 18 µM in the assay on DU-145; 33 µM in the assay on HOP-62; 36 µM in the assay on HCT-116; 22 µM with OVCAR-3; 34 µM in the assay with SN12C. Moreover, the GI50 was 16 µM with UACC-62 and 36 µM in the assay with MDA-MB-435.
`C[C@H]1CCC/C=C/[C@@H]2C[C@H](O)C[C@H]2[C@H](O)[C@H](SCCN)CC(=O)O1`: the 50% growth inhibitory concentration (GI50) with SF-539 amounted to 4.9 µM; in the assay on HOP-62, 3.9 µM; in the assay on HCT-116, 3.5 µM; with OVCAR-3, 2.2 µM; in the assay on UACC-62, 2.7 µM; with MDA-MB-435, 3.3 µM.
In the case of `C[C@H]1CCC/C=C/[C@@H]2C[C@H](O)C[C@H]2[C@H](O)[C@H]([S+]([O-])CCO)CC(=O)O1` (stereo not given in full), the 50% growth inhibitory concentration (GI50) in the assay with SF-539 was found to be 0.058 µM; in the assay with DU-145, 0.26 µM; in the assay with HOP-62, 0.29 µM; in the assay with HCT-116 it was 0.21 µM; in the assay with OVCAR-3 it was 0.19 µM; with SN12C, 0.65 µM. Besides, the GI50 in the assay on UACC-62 worked out at 0.064 µM; in the assay with MDA-MB-435, 0.09 µM.
For the compound `C[C@H]1CCC/C=C/[C@@H]2C[C@H](O)C[C@H]2[C@H](O)[C@H](SCCN(C)C)CC(=O)O1`, the GI50 was 0.39 µM in the assay with SF-539; 2.4 µM in the assay with DU-145; 0.54 µM in the assay with HOP-62; 0.75 µM with HCT-116; 0.54 µM in the assay on OVCAR-3; 1.4 µM in the assay with SN12C. In addition, the GI50 was 0.43 µM with UACC-62 and 0.5 µM in the assay with MDA-MB-435.
Consider `COc1ccc(S[C@@H]2CC(=O)O[C@@H](C)CCC/C=C/[C@@H]3C[C@H](O)C[C@H]3[C@@H]2O)cc1`, for which the 50% growth inhibitory concentration (GI50) with SF-539 amounted to 26 µM; in the assay with DU-145, 36 µM; with HOP-62, 24 µM; with HCT-116, 33 µM; in the assay on OVCAR-3, 22 µM; in the assay on SN12C it was 30 µM. Further, the GI50 in the assay with UACC-62 stood at 29 µM; in the assay with MDA-MB-435 it was 19 µM.
With `C[C@H]1CCC/C=C/[C@@H]2C[C@H](O)C[C@H]2[C@H](O)[C@H]([S+]([O-])CCN(C)C)CC(=O)O1` (stereo not given in full), the GI50 was determined as 0.3 µM in the assay on SF-539; 0.48 µM with DU-145; 0.35 µM with HOP-62; 0.28 µM in the assay on HCT-116; 0.14 µM in the assay on OVCAR-3; 0.15 µM in the assay with SN12C. Moreover, the values for the GI50 in the assay with UACC-62 and with MDA-MB-435 were 0.071 µM and 0.41 µM, respectively.
Turning to `C[C@H]1CCC/C=C/[C@@H]2C[C@H](OC(=O)CCC(=O)O)C[C@H]2[C@H](O)/C=C/C(=O)O1`, the concentration for 50% growth inhibition (GI50) in the assay with DU-145 was determined as 6.8 µM; in the assay on HOP-62 it was 3.4 µM; in the assay with HCT-116 it was 17 µM; in the assay with OVCAR-3 it was 3.3 µM; in the assay on UACC-62, 1.9 µM.
For `C[C@H]1CCC/C=C/[C@@H]2C[C@H](OC(=O)CCCC(=O)O)C[C@H]2[C@H](O)/C=C/C(=O)O1`, the GI50 worked out at 22 µM in the assay on SF-539; 30 µM in the assay on DU-145; 33 µM in the assay with HOP-62; 21 µM in the assay with HCT-116; 20 µM with OVCAR-3; 32 µM in the assay on SN12C. This compound also registered a GI50 in the assay with MDA-MB-435 of 11 µM.
Take `C[C@H]1CCC/C=C/[C@@H]2C[C@H](O)C[C@H]2[C@H](O)[C@H](SCC(=O)O)CC(=O)O1`: the GI50 in the assay on SF-539 worked out at 34 µM; with DU-145, 38 µM; with HOP-62, 30 µM; in the assay with HCT-116, 23 µM; in the assay on OVCAR-3 it was 30 µM; with SN12C, 39 µM. Besides, the GI50 with UACC-62 is 33 µM; in the assay on MDA-MB-435 it was 42 µM.
Take `C[C@H]1CCC/C=C/[C@@H]2C[C@H](O)C[C@H]2[C@H](O)[C@H](Sc2ccc(O)cc2)CC(=O)O1`: the GI50 stood at 5.1 µM with SF-539; 6.3 µM in the assay on DU-145; 3.2 µM in the assay on HOP-62; 2.5 µM in the assay with HCT-116; 2.4 µM in the assay with OVCAR-3; 4.4 µM in the assay on SN12C. Besides, the 50% growth inhibitory concentration (GI50) was 4.8 µM in the assay on UACC-62 and 3.3 µM in the assay with MDA-MB-435.
Turning to `C[C@H]1CCC/C=C/[C@@H]2C[C@H](O)C[C@H]2[C@H](O)[C@H]([S+]([O-])CCN)CC(=O)O1` (stereo not given in full), the GI50 in the assay on SF-539 came out at 0.02 µM; with DU-145, 0.17 µM; in the assay on HOP-62, 0.15 µM; with HCT-116, 0.086 µM; in the assay with OVCAR-3 it was 0.082 µM; in the assay on SN12C, 0.12 µM. Further, the 50% growth inhibitory concentration (GI50) came out at 0.021 µM with UACC-62 and 0.055 µM in the assay with MDA-MB-435.
Consider `C[C@H]1CCC/C=C/[C@@H]2C[C@H](O)C[C@H]2[C@H](O)C(O)C(O)C(=O)O1` (stereo not given in full), for which the GI50 in the assay with SF-539 worked out at 0.68 µM; in the assay with DU-145, 6.7 µM; with HOP-62, 5 µM; with HCT-116, 3.4 µM; in the assay on OVCAR-3 it was 2.4 µM; in the assay on SN12C it was 2.7 µM. The concentration for 50% growth inhibition (GI50) in the assay with UACC-62 worked out at 1.6 µM; with MDA-MB-435 it was 3.8 µM.
In the case of `C[C@H]1CCC/C=C/[C@@H]2C[C@H](O)C[C@H]2[C@H](O)[C@H]([S+]([O-])c2ccc(O)cc2)CC(=O)O1` (stereo not given in full), the concentration for 50% growth inhibition (GI50) with SF-539 was 0.017 µM; in the assay with DU-145, 0.118 µM; with HOP-62, 0.088 µM; with HCT-116 it was 0.026 µM; with OVCAR-3, 0.025 µM; in the assay on SN12C, 0.05 µM. The concentration for 50% growth inhibition (GI50) in the assay on UACC-62 worked out at 0.03 µM; with MDA-MB-435, 0.042 µM.
Take `C[C@H]1CCC/C=C/[C@@H]2C[C@H](O)C[C@H]2[C@H](O)[C@H](SCCO)CC(=O)O1`: the GI50 with SF-539 amounted to 23 µM; in the assay on DU-145, 30 µM; with HOP-62, 34 µM; in the assay on HCT-116 it was 19 µM; in the assay on OVCAR-3 it was 27 µM; in the assay on SN12C, 33 µM. In addition, the concentration for 50% growth inhibition (GI50) with UACC-62 is 40 µM; in the assay with MDA-MB-435, 34 µM.
Take `C[C@H]1CCC/C=C/[C@@H]2C[C@H](OC(=O)CCCC(=O)O)C[C@H]2[C@H](OC(=O)CCCC(=O)O)/C=C/C(=O)O1`: the concentration for 50% growth inhibition (GI50) with SF-539, in the assay with DU-145, with HOP-62, in the assay with HCT-116, in the assay on OVCAR-3 and in the assay with SN12C was greater than 100 µM throughout. Also, the GI50 in the assay with UACC-62 and with MDA-MB-435 was greater than 100 µM in each case.
As to `C[C@H]1CCC/C=C/[C@@H]2C[C@H](OC(=O)CCC(=O)O)C[C@H]2[C@H](OC(=O)CCC(=O)O)/C=C/C(=O)O1`, the GI50 with SF-539, in the assay with DU-145, in the assay on HOP-62, in the assay on HCT-116, with OVCAR-3 and in the assay with SN12C was greater than 100 µM each time. Also, the GI50 in the assay on UACC-62 and in the assay with MDA-MB-435 was greater than 100 µM in each case.
Take `COC(=O)CS(=O)(=O)[C@@H]1CC(=O)O[C@@H](C)CCC/C=C/[C@@H]2C[C@H](O)C[C@H]2[C@@H]1O`: the GI50 with DU-145 is 6 µM; in the assay on HOP-62, 5.1 µM; in the assay with HCT-116, 3.7 µM; in the assay on OVCAR-3, 3.2 µM; in the assay with SN12C, 3.3 µM; with UACC-62, 5 µM. The compound further showed a GI50 in the assay with MDA-MB-435 of 5.5 µM.
For the compound `COC(=O)CS[C@@H]1CC(=O)O[C@@H](C)CCC/C=C/[C@@H]2C[C@H](O)C[C@H]2[C@@H]1O`, the GI50 with SF-539 worked out at 24 µM; in the assay with DU-145, 30 µM; in the assay on HOP-62 it was 28 µM; in the assay on HCT-116, 19 µM; with OVCAR-3, 27 µM; in the assay on SN12C, 32 µM. Further, the 50% growth inhibitory concentration (GI50) with UACC-62 came out at 6.8 µM; in the assay on MDA-MB-435, 30 µM.
Turning to `C[C@H]1CCC/C=C/[C@@H]2C[C@H](O)C[C@H]2[C@H](O)[C@H]([S+]([O-])CC(N)C(=O)O)CC(=O)O1` (stereo not given in full), the 50% growth inhibitory concentration (GI50) with SF-539 is 0.039 µM; in the assay on DU-145, 0.43 µM; with HOP-62, 0.7 µM; in the assay on HCT-116, 0.089 µM; with OVCAR-3, 0.05 µM; in the assay on SN12C, 0.16 µM. Besides, the 50% growth inhibitory concentration (GI50) in the assay with UACC-62 stood at 0.038 µM; in the assay with MDA-MB-435 it was 0.05 µM.
